# Measured values as given in ChEMBL document CHEMBL1149169 (J Med Chem, 2004).
# Experiments:
# Adenosine receptor A1 [1] = target: T1, Adenosine receptor A1 (Homo sapiens, UniProt P30542); test: Binding affinity against adenosine A1 receptor in human cortical membranes using [3H]CHA as radioligand; format: cell membranes
# T1 sequence (P30542 whole entry): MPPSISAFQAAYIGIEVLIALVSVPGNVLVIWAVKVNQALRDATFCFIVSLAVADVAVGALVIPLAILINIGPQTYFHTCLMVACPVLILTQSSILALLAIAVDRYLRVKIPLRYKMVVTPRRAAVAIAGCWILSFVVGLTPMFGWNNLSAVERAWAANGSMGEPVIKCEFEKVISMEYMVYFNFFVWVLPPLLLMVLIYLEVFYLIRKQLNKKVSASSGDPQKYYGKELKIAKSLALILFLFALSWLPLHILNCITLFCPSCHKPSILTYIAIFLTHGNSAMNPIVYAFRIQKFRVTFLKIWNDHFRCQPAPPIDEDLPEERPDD
# Adenosine receptor A1 [2] = target: T2, Adenosine receptor A1 (Bos taurus, UniProt P28190); test: Binding affinity against adenosine A1 receptor in bovine cortical membranes using [3H]CHA as radioligand; format: cell membranes
# T2 sequence (P28190 whole entry): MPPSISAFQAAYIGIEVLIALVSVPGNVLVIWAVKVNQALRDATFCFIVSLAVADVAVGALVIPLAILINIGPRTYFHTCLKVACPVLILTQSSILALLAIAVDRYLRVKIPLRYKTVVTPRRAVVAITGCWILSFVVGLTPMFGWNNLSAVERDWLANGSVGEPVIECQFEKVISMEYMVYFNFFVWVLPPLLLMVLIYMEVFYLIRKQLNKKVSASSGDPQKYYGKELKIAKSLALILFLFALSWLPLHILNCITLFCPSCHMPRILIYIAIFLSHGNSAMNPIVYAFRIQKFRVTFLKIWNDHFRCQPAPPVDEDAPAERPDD
# How it was run: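 Bovine cortical membranes; [3H]-CHA at 39 Ci/mmol. Compounds dissolved in DMSO, with solvent blanks run. At least six concentrations spanning 3 orders of magnitude.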
# Adenosine receptor A2a = Adenosine receptor A2a (Homo sapiens, UniProt P29274); test: Binding affinity against adenosine A2 receptor in human striatal membranes using [3H]CGS-21680 as radioligand; format: cell membranes, Striatum, Membrane
# [3] = Ratio of binding affinity against bovine adenosine A1 to that of A2 receptor
# [4] = target: Adenosine receptor A2a (Bos taurus); test: Binding affinity against adenosine A2 receptor in bovine striatal membranes using [3H]-CGS-21,680 as radioligand
# Adenosine receptor A1 [5] = target: T2, Adenosine receptor A1; test: Displacement of [3H]DPCPX from adenosine A1 receptor in bovine brain cortical membranes; format: cell membranes
# How it was run: (§1)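 Cortical membranes (0.05–0.1 mg protein) incubated in triplicate at 25 °C for 120 min with about 0.5 nM [3H]-DPCPX (89 Ci/mmol). Buffer: 50 mM Tris/HCl pH 7.7, 1 mM EDTA, 2 mM MgCl2. Nonspecific binding with 10 μM (R)-PIA; GF/C filtration.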
# Adenosine receptor A1 [6] = target: T1, Adenosine receptor A1; test: Displacement of [3H]DPCPX from adenosine A1 receptor in human brain cortical membranes; format: cell membranes; how it was run: as §1
# Sequence of Adenosine receptor A2a (P29274 whole entry): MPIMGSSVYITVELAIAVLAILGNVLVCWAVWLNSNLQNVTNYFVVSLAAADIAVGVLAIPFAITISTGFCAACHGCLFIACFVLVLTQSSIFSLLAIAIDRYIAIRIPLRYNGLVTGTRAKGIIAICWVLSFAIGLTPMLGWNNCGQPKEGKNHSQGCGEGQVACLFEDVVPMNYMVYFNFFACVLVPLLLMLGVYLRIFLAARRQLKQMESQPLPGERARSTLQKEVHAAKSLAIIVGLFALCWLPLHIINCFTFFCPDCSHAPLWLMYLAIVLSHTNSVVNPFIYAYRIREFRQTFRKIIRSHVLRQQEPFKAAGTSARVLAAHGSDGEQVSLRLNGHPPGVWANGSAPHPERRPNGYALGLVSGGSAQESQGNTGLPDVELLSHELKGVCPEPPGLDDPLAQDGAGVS
Ki (Adenosine receptor A1 [1]) [µM],Ki (Adenosine receptor A1 [2]) [µM],Ki (Adenosine receptor A2a) [µM],Compound,other results
> 10,–,–,CCn1c(-c2ccccc2)cc(=O)c2ccc(C)nc21,–
1.5,0.048,–,CCCc1cc(O)c2ccc(C)nc2n1,Ki (Adenosine receptor A1 [5]): 0.0615 µM; Ki (Adenosine receptor A1 [6]): 1.45 µM
> 10,–,–,Cc1ccc2ccc(-c3ccccc3)nc2n1,–
> 10,–,–,COc1cc(-c2ccccc2)nc2c1ccc(=O)n2C,–
0.3,–,–,Oc1cc(-c2ccccc2)nc2nc(Cl)ccc12,Ki (Adenosine receptor A1 [5]): 0.00162 µM; Ki (Adenosine receptor A1 [6]): 0.67 µM
0.98,0.00056,–,CN(C)c1ccc2c(O)cc(-c3ccccc3)nc2n1,Ki (Adenosine receptor A1 [5]): 0.00602 µM; Ki (Adenosine receptor A1 [6]): 1.37 µM
2.2,0.015,–,Cc1ccc2c(O)cc(-c3cccc([N+](=O)[O-])c3)nc2n1,–
2.6,–,1.5,CCOc1ccc2c(O)cc(-c3ccccc3)nc2n1,Ratio [3]: > 1920
> 10,–,–,Cc1ccc2c(Cl)cc(-c3ccccc3)nc2n1,Ratio [3]: > 10
8.8,–,–,Cc1ccc2c(Oc3ccccc3)cc(-c3ccccc3)nc2n1,–
2,0.001,–,CC(=O)Nc1ccc(-c2cc(O)c3ccc(C)nc3n2)cc1,Ki (Adenosine receptor A1 [5]): 0.00167 µM; Ki (Adenosine receptor A1 [6]): 1.46 µM
> 10,0.16,> 10,Oc1cc(-c2ccccc2)nc2nc(N3CCOCC3)ccc12,Ratio [3]: > 63; Ki [4]: > 10 µM
–,0.357,–,Nc1nc2c(cnn2CCc2ccccc2)c2nc(-c3ccco3)nn12 [SCH-58261],–
0.49,–,0.04,Cc1ccc2c(O)cc(-c3ccccc3F)nc2n1,Ratio [3]: 43
4.1,0.21,–,CCCc1cc(O)c2ccc(N)nc2n1,–
–,0.00025,–,"CCCn1c(=O)c2[nH]c(C3CCCC3)nc2n(CCC)c1=O [1,3-DIPROPYL-8-CYCLOPENTYLXANTHINE [DPCPX]]",–
> 10,–,–,O=c1ccc2c(O)cc(-c3ccccc3)nc2[nH]1,Ki (Adenosine receptor A1 [6]): > 10 µM

# More lines, now with the values behind:
Compound,Ki (Adenosine receptor A1 [1]) [µM],Ki (Adenosine receptor A1 [2]) [µM],Ki (Adenosine receptor A2a) [µM],other results
COc1cc(-c2ccccc2)nc2nc(C)ccc12,> 10,–,–,–
Nc1ccc2c(O)cc(-c3ccccc3)nc2n1,3.4,–,–,–
CCOc1ccc2c(=O)cc(-c3ccccc3)n(CC)c2n1,0.93,0.048,1.4,Ratio [3]: 208; Ki [4]: > 10 µM
Oc1cc(-c2ccccc2)nc2nc(F)ccc12,1.4,–,2.7,Ratio [3]: 41
CCOc1ccc2c(OCC)cc(-c3ccccc3)nc2n1,> 10,0.29,> 10,Ratio [3]: > 34; Ki [4]: > 10 µM
Cc1ccc2c(NC3CCCCC3)cc(-c3ccccc3)nc2n1,0.56,–,–,Ki (Adenosine receptor A1 [5]): 0.039 µM; Ki (Adenosine receptor A1 [6]): 0.448 µM
CCOC(=O)CCN1CCN(c2ccc3c(O)cc(-c4ccccc4)nc3n2)CC1,> 10,> 10,–,–
Cc1ccc2c(NN)cc(-c3ccccc3)nc2n1,> 10,–,–,–
Cc1ccc2c(O)cc(-c3ccc(F)cc3)nc2n1,3.9,–,–,–
COc1ccc2c(O)cc(-c3ccccc3)nc2n1,2,–,–,–
Oc1cc(-c2ccccc2)nc2nc(NC3CCCCC3)ccc12,2.2,0.07,–,–
Cc1ccc2c(N)ccnc2n1,> 10,> 10,> 10,Ki [4]: > 10 µM
Oc1cc(-c2ccccc2)nc2nc(Oc3ccccc3)ccc12,> 10,–,–,–
CCOc1cc(-c2ccccc2)nc2c1ccc(=O)n2CC,> 10,4.7,–,–
Oc1cc(-c2ccccc2)nc2nc(N3CCNCC3)ccc12,> 10,> 10,> 10,Ki [4]: > 10 µM
Cc1ccc2c(O)cc(-c3ccccc3)nc2n1,0.43,–,0.55,Ratio [3]: 87
CCOc1cc(-c2ccccc2)nc2nc(Br)ccc12,1,0.05,–,–

Compound,Ki (Adenosine receptor A1 [1]) [µM],Ki (Adenosine receptor A1 [2]) [µM],Ki (Adenosine receptor A2a) [µM],other results
Oc1cc(-c2ccccc2)nc2nc(Br)ccc12,0.36,–,–,Ki (Adenosine receptor A1 [5]): 0.0016 µM; Ki (Adenosine receptor A1 [6]): 0.336 µM
Cc1ccc2c(O)cc(-c3ccc([N+](=O)[O-])cc3)nc2n1,3.1,–,–,–
Cc1ccc2c(O)ccnc2n1,> 10,7,1.8,Ratio [3]: > 1.4; Ki [4]: > 10 µM
Cc1ccc2c(O)cc(-c3cccc(N)c3)nc2n1,4,–,–,–
Cc1ccc2c(N3CCNCC3)cc(-c3ccccc3)nc2n1,> 10,–,–,–
Cc1ccc2c(N(C)C)cc(-c3ccccc3)nc2n1,> 10,–,–,–
Cc1cc(O)c2ccc(N)nc2n1,> 10,> 10,7.5,Ki (Adenosine receptor A1 [5]): > 10 µM; Ki (Adenosine receptor A1 [6]): > 10 µM
Oc1cc(-c2ccccc2)nc2nc(N3CCCCC3)ccc12,7.5,0.0072,> 10,Ratio [3]: > 1390; Ki [4]: > 10 µM
Cc1ccc2c(S)cc(-c3ccccc3)nc2n1,2,–,–,–
CSc1cc(-c2ccccc2)nc2nc(C)ccc12,> 10,0.38,0.21,Ratio [3]: > 26; Ki [4]: > 10 µM
Cc1ccc2c(N)cc(-c3ccccc3)nc2n1,2,–,–,–
Cc1ccc2c(O)cc(-c3ccc(N)cc3)nc2n1,0.91,0.0068,0.11,Ratio [3]: 73; Ki [4]: 0.5 µM
Cc1ccc2c(N=[N+]=[N-])cc(-c3ccccc3)nc2n1,> 10,–,–,–
Cn1c(=O)ccc2c(O)cc(-c3ccccc3)nc21,> 10,–,–,–
Oc1cc(-c2ccccc2)nc2ncccc12,1.3,–,–,–
Cc1cc(O)c2ccc(=O)[nH]c2n1,> 10,> 10,> 10,Ki [4]: > 10 µM
